This is an account of results in the RNAGym collection of RNA variant scans (doi:10.1126/science.aae0568).

B1: tRNA (parent)
chain: GUUCCGUUGGCGUAAUGGUAACGCGUCUCCCUCCUAAGGAGAAGACUGCGGGUUCGAGUCCCGUACGGAACG

This sample holds only a part of the variants without activity.

Variants of B1 are the subject of the data set. The experiment in a line: yeast fitness relative to wild type (ratio to wild type); higher = fitter; tRNA-Arg(CCU), competitive growth, 37 C, YPD. An outline of the steps:
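A pool of Saccharomyces cerevisiae strains, each with a tRNA-Arg(CCU) gene variant at the native genomic locus, was competed in YPD at 37°C for 24 hours across six parallel replicates. The variants had been chemically synthesised at a 3% per-site mutation rate over 69 sites, and gene amplicons before and after competition were read by 100-nucleotide paired-end sequencing. Darwinian fitness relative to wild type rested on changes in genotype frequencies. Genotypes required ≥ 100 starting reads, and estimates < 0.5 were set to 0.5.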
For the variant GUUCCGUUGGCGUAAUGGCAACGCGUCUCCCUCCUAAGGAGAAGACUGCGGGUUCGAGUCCCGUACGGGACG [U19C A69G], the yeast fitness was 0.788.
Take GUUUCGUUGGCGUAAUGGUCAUGCGUCUCCCUCCUAAGGAGAAGACGGCGGGUUCGAGUCCCGUACAGUACG [C4U A20C C22U U47G G67A A69U]: the yeast fitness was at most 0.5.
Take GUUCCGUUGGCGUAAUGGUAACGCAUCUCCCUCCUAAGGGGAAGACUGCGGGUUCGAGUCCCGUACGGAACG [G25A A40G]: the yeast fitness worked out at 0.972.
As for GUUCCGUUGGCGAUAUGGUAAGGCGUCUCCCUCCUAGGGAAAAGACUGCGGGUUCGAGUCCCGUACGGAACG [U13A A14U C22G A37G G41A], the figure is at most 0.5; as for GUUCCGUUGACGUAAUGGUAACGCGUCUCCCUCCUCAGGAGAAGACUGCGGGUUCGAGUCCCGUACGGAGCG [G10A A36C A70G], at most 0.5; as for GUUCCGUUGGCGUGAUGGUAACGGGUCUCCUUCCUAAGGAGAAGACUGCGGGUUCGAGUCCCGUACGGAACG [A14G C24G C31U], at most 0.5.
Turning to GUUCCGUUGGCGUAAUAGUGACGCGUGUCCCUCCUCAGGAGAAGACUGCGGGUUCGAGUCCCGUACGGAACG [G17A A20G C27G A36C], the yeast fitness amounted to 0.609.
With GUUCCGUUGGCGUAAGGGUAACGCGUCCCCCUCCUAAGGAGAAGACUGCGGGUUCGAGUCCCGUACGGAACG [U16G U28C], the yeast fitness was 0.862.
As to GUUCGGUUGGCGUAAUGGUAACGCGUCUCCCUCCUAAGGAGAAGACUACGGGUUCGAGUCCCGUACGGAACG [C5G G48A], the yeast fitness was 0.978.
For GUAACGUCGGCGUAAUGGUAACGCGUCUGCCUCCUACGGAGAAGACUGCGGGUUCGAGUCCCGUACGGCACG [U3A C4A U8C C29G A37C A69C], the yeast fitness was at most 0.5.
For the variant GUUCCGUUGGCGUAAUGGUAACGCGUCUCGCUCCUAAGGAGAAGACUGCGGGUUCGUGUCCUGUACGGAACG [C30G A57U C62U], the yeast fitness was at most 0.5.
Take GUUCCGUUGGCGUAGUGGUAACGAGUCUCCCUCCUAAGGAGAAGACUGCGGGUUCGAGUCCCGUAUGGAACG [A15G C24A C66U]: the yeast fitness is at most 0.5.
With GUUCCGUUGGCGUAAUGGUAACGCGUGUCGCUCCUAAGGAGAAGACUGCGGGUUCGAGUCCCGUACGGAACG [C27G C30G], the yeast fitness is at most 0.5.
Take GUUCGGUUGGCGUAAUGGUAUCGCGUUGCCCUGCUGAGGAGAAGACUGCGGGUUCGAGUCCCGUACGGAACG [C5G A21U C27U U28G C33G A36G]: the yeast fitness was at most 0.5.
With GUUCCGUUGGCGUAAUGGUAACGCGUCCCCCUCCUAAGGAGAAGACUGCGGGUUCGAGUCCCGUACGGCACG [U28C A69C], the yeast fitness was determined as 0.94.
In the case of GUUUCGUUAGCGUAAUGGUAACGCGUCUCCCUCCUAAGGAGAAGACUGUAGGUUCGAGUCCCGUACGGAACG [C4U G9A C49U G50A], the yeast fitness amounted to 0.644.
On to GUUCCGUUGGCGUAAUGGUAACGCGUCUCCCUCCUAAGGGGAAGACUGCGGGUUCGAGUCCCGCACGGAACG [A40G U64C], for which the yeast fitness came to 0.972.
As for GUUCCGUUGGCGUAGUGGUAACGCGUCUCGCUCCUAAGGAGCCGAGUGCGGGUUCGAGUCCCGUCCGGAACG [A15G C30G A42C A43C C46G A65C], the figure is at most 0.5; as for GUUCCGUUGGCGUAAUGGUAACGCGUCUCCCUCCUAGGGAGCAGACUGCGGGUUCGAGUCCCGUACGGACCG [A37G A42C A70C], 0.729; as for GUUCCGUUGGCGUAAUGGUAACGCGUCUCCCUCCUAAGGAGAAGAGUACGGGUUCGAGUCCCGUACGGAACG [C46G G48A], 0.998.
For GUUCCGUUGGCGUAAUGGUAACGCGUCUCGCUCCUAAGGUGAAGAUUGCGGGUUCGAGUCCCGUACGGGACG [C30G A40U C46U A69G], the yeast fitness is at most 0.5.
With GUUCGGUUGGGGUUUUGGUAACGCGUCUCCCUCCUAAGGAGAAGACUGCGGGUUCGAGUCCCGUACGGCACG [C5G C11G A14U A15U A69C], the yeast fitness is at most 0.5.
For the variant GUUCCGCUGGCGUAAUGGUAACGCGUCUCCGUACUAAGGAGAAGACUGCGGGUUCGAGUCCCGUAAGGAACG [U7C C31G C33A C66A], the yeast fitness is at most 0.5.
Regarding GUUACGUUGGGGUAAUGGUAACGCGUCUCCCUCUUAAGGAGAAGACUGCGGGUUCGAGUCCCGUACGGAACG [C4A C11G C34U], the yeast fitness was at most 0.5.
As for GUUCCGUUGGCGUAAUGGUAACGCCUCCCCCUCCUAAGGAGAAGACUGCGGGUUCGAGUCCCGUACGGUACG [G25C U28C A69U], the figure is 0.532; as for GUUCCGUUGGCGUAAUGGUAACGCGUCUCCCUCCUAAGGAAAAGACUGCGGGGUCGAGUCCCGAACGGAACG [G41A U53G U64A], at most 0.5.
Consider GUUCCGUUGGCGUAAUGGUAACGCGUCUCCUUCCUAAGGAGAAGACUGCGGGUUCGGGUCCCGUAUGGAACG [C31U A57G C66U], for which the yeast fitness is 0.583.
On to GUUCCGUUGGCGUAGUGGUAACGCGUCUCCCUCCUAAGGAGAAGACUGCGGGUUCGAGUCCCGUACAGCACG [A15G G67A A69C], for which the yeast fitness was 0.767.
As for GUUCCGUUGGCGUAAUGGUCACGCGUCUUCCUCCUAAGGAGAAGACUGGGGGUUCGAGUCCCGUACGGAACG [A20C C29U C49G], the figure is 0.612; as for GUCCCGUUGGCGUAAUAGUAACGCGUCUCCCUCCUAAGGAGAAGACUGCGGGUUCGAGUCCCGUACGGAACG [U3C G17A], 0.831.
As to GUUCCGUUGGCGUAAUGGUAAGGCGUCUCCCUCCUAAGGAGAAGACUGCAGGUUCGAGUCCCGUACGGAACG [C22G G50A], the yeast fitness amounted to 0.837.
Take GUACCGUUCGCGUAAUGGUAACGCGUGUCCCUCAUAAGGAGAAGACUGCGGGUUCGAGUCCCGUACGGAACG [U3A G9C C27G C34A]: the yeast fitness is at most 0.5.
As for GUCCCGUUAGCGUAAUGGUAACGCGUCUCCCUCCUAAGGAGAAGACUGCGGGUUCGAGUCCGGUACGGAACG [U3C G9A C62G], the figure is 0.681; as for GUUCCGUUGGCGUAAUGGUAACGUGUCUCCCUCCUAAGGAGAAGACUGCGGGUUUGAGUCCCGUACGGAACG [C24U C55U], 0.854; as for GUUCCGUUGGCGUAAUGAUAACGCGUCUCCCUCCUAAGGAGAAGACCGCGGGUUCGAGUCCCGUACGGAACG [G18A U47C], 0.728.
Next, GUUCGGUUGGCGUAAUGGUAACGCAUCUCCCUCCUAAGGAGAAGACUGCGGGUUCGAGUCCCGUACGUAACG [C5G G25A G68U]: 0.633.
As for GUUCCGUUGGCGUAAUGAUAACGCGUCUCCCUACUAAGGAGAAAACUGCGGGUUCGAGUCCCGCACGGAACG [G18A C33A G44A U64C], the figure is at most 0.5.
